In ChEMBL document CHEMBL4382295, “Enhanced Tumor Selectivity of 5-Fluorouracil Using a Reactive Oxygen Species-Activated Prodrug Approach” (ACS Med Chem Lett, 2019):
Active and inactive are the calls of the source. No cut-off for these calls is given here.

Columns and labels:
[1] = tested on: NCI-H522; test: Antiproliferative activity against human NCI-H522 cells assessed as growth inhibition at 50 uM after 48 hrs by sulforhodamine B assay relative to control; type: functional; conditions: NCI-H522, 48 h, read-out: GI
Summary of the method: (§1)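 NCI cell-line screen (protocol per DTP/NCI). Cells exposed to a single concentration of 50 μM for 48 h, then percent growth inhibition determined.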

[2] = tested on: MDA-MB-435; test: Antiproliferative activity against human MDA-MB-435 cells assessed as growth inhibition at 50 uM after 48 hrs by sulforhodamine B assay relative to control; type: functional; conditions: MDA-MB-435, 48 h, read-out: GI; summary of the method: as §1
[3] = tested on: OVCAR-3; test: Antiproliferative activity against human OVCAR3 cells assessed as growth inhibition at 50 uM after 48 hrs by sulforhodamine B assay relative to control; type: functional; conditions: OVCAR-3, 48 h, read-out: GI; summary of the method: as §1
[4] = tested on: MCF7; test: Antiproliferative activity against human MCF7 cells assessed as growth inhibition at 50 uM after 48 hrs by sulforhodamine B assay relative to control; type: functional; conditions: MCF7, 48 h, read-out: GI; summary of the method: as §1
[5] = tested on: MDA-MB-468; test: Antiproliferative activity against human MDA-MB-468 cells assessed as growth inhibition at 50 uM after 48 hrs by sulforhodamine B assay relative to control; type: functional; conditions: MDA-MB-468, 48 h, read-out: GI; summary of the method: as §1
[6] = tested on: MCF7; test: Induction of DNA damage in human MCF7 cells assessed as increase in gammaH2AX level after 48 hrs by DAPI staining based immunofluorescence assay; type: functional, cell-based
Summary of the method: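 MCF7 cells treated 48 h at the indicated concentrations. γH2AX formation, a marker of DNA double-strand breaks, visualized by immunofluorescence.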

[7] = tested on: MCF7; test: Antiproliferative activity against human MCF7 cells assessed as reduction in cell viability at 1 to 100 uM after 48 to 72 hrs by CCK8 assay; type: functional, cell-based
Summary of the method: (§2)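 Breast cancer MCF7 cells and normal MEC1 cells treated at a range of concentrations, concentrations up to 100 μM. Cell viability then measured. Mean ± SD, n = 4.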

[8] = Cytotoxicity against human MEC1 cells assessed as cell viability at 1 to 100 uM after 48 to 72 hrs by CCK8 assay relative to control; type: cell-based; conditions: read-out: Activity; summary of the method: as §2
[9] = tested on: MCF7; test: Induction of apoptosis in human MCF7 cells assessed as increase in cleaved PARP1 level up to 100 uM after 48 hrs by Western blot analysis; type: functional, cell-based
Summary of the method: (§3)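 MCF7 cells treated 48 h at the indicated concentrations, with vehicle-treated cells as control. Lysates immunoblotted for PARP1 and caspase 3 and their cleaved forms (CL-PARP1, CL-caspase 3).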

[10] = tested on: MCF7; test: Induction of apoptosis in human MCF7 cells assessed as increase in cleaved caspase-3 level up to 100 uM after 48 hrs by Western blot analysis; type: functional, cell-based; summary of the method: as §3
[11] = Acute toxicity in C57BL/6J mouse assessed as death at 100 mg/kg, ip administered every other day for 15 days measured during compound dosing; type: organism-based; conditions: in vivo, 360 h
Summary of the method: (§4)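 Wild-type male C57BL/6 mice, randomized into three groups of seven (21 total): vehicle (5% DMSO and 15% polyethylene glycol in saline) or 100 mg/kg test article. Dosed ip every other day for 15 days. Survival, body weight, eating, drinking and activity were recorded throughout treatment.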

[12] = Acute toxicity in C57BL/6J mouse assessed as abnormality in eating at 100 mg/kg, ip administered every other day for 15 days measured during compound dosing; type: organism-based; conditions: in vivo, 360 h; summary of the method: as §4
[13] = Acute toxicity in C57BL/6J mouse assessed as abnormality in drinking at 100 mg/kg, ip administered every other day for 15 days measured during compound dosing; type: organism-based; conditions: in vivo, 360 h; summary of the method: as §4
[14] = Acute toxicity in C57BL/6J mouse assessed as effect on normal activity at 100 mg/kg, ip administered every other day for 15 days measured during compound dosing; type: organism-based; conditions: in vivo, 360 h; summary of the method: as §4
[15] = Acute toxicity in C57BL/6J mouse assessed as decrease in body weight at 100 mg/kg, ip administered every other day for 15 days measured during compound dosing; type: organism-based; conditions: in vivo, 360 h; summary of the method: as §4
[16] = tested on: MCF7; test: Antiproliferative activity against human MCF7 cells assessed as reduction in cell viability at 50 to 100 uM after 48 hrs in presence of ROS scavenger NAC by MTT assay
[17] = Acute toxicity in C57BL/6J mouse assessed as death at 100 mg/kg, ip administered every other day for 12 days; type: organism-based; conditions: in vivo, 288 h
[18] = Acute toxicity in C57BL/6J mouse assessed as decrease in body weight at 100 mg/kg, ip administered every other day for 12 days; type: organism-based; conditions: in vivo, 288 h

| Structure (SMILES) | inhibition of growth at 50 µM [1] [%] | inhibition of growth at 50 µM [2] [%] | inhibition of growth at 50 µM [3] [%] | inhibition of growth at 50 µM [4] [%] | inhibition of growth at 50 µM [5] [%] | Activity [6] | Activity [7] | viability at up to 100 µM [8] [%] | Activity [9] | Activity [10] | Activity [11] | Activity [12] | Activity [13] | Activity [14] | Activity [15] | Activity [16] | Activity [17] | Activity [18] |
| --- | --- | --- | --- | --- | --- | --- | --- | --- | --- | --- | --- | --- | --- | --- | --- | --- | --- | --- |
| CC1(C)OB(c2ccc(Cn3cc(F)c(=O)[nH]c3=O)cc2)OC1(C)C | 90 | 96 | 95 | 81 | 87 | Active | Active | > 95 | Active | Active | Non-Toxic | Non-Toxic | Non-Toxic | Non-Toxic | Non-Toxic | inactive |  |  |
| O=c1[nH]c(=O)n(Cc2ccc(B(O)O)cc2)cc1F | 44 | 65 | 30 | 33 | 22 | Active | Active | > 95 | Active | Active |  |  |  |  |  | inactive |  |  |
| O=c1[nH]cc(F)c(=O)[nH]1 [FLUOROURACIL] |  |  |  |  |  | Active | Active |  | Active | Active |  |  |  |  |  |  | Toxic | Toxic |
| O=c1[nH]c(=O)n(Cc2ccccc2)cc1F |  |  |  |  |  |  | inactive |  |  |  |  |  |  |  |  |  |  |  |
